The results in this text go back to ChEMBL document CHEMBL5390313, “Highly Potent Peptide Therapeutics To Prevent Protein Aggregation in Huntington's Disease” (ACS Med Chem Lett, 2023).

Assay [1] deals with Huntingtin (Homo sapiens), P42858 [UNDEFINED MUTATION]. Description: Inhibition of TEV protease-induced 6His-GST tagged huntingtin polyQ 103 mutant (unknown origin) aggregation expressed in Escherichia coli BL21(DE3) assessed as relative fluorescence unit at 1:1 molar ratio incubated for 16 hrs by ThT fluorescence based spectrophotometer analysis (reference value: 1235 a.u.). Put shortly: (§1)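 Aggregation started by TEV protease addition, with ThT readings beginning right after cleavage. Peptide added equimolar (1:1) to each Htt protein. Fluorescence was followed at 37 °C for at least 16 h, with excitation at 438 nm and emission at 495 nm. The end-point value at 16 h is averaged over triplicates.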
Chain of Huntingtin (Homo sapiens), P42858 [UNDEFINED MUTATION] (P42858 whole entry, looked up, change not shown): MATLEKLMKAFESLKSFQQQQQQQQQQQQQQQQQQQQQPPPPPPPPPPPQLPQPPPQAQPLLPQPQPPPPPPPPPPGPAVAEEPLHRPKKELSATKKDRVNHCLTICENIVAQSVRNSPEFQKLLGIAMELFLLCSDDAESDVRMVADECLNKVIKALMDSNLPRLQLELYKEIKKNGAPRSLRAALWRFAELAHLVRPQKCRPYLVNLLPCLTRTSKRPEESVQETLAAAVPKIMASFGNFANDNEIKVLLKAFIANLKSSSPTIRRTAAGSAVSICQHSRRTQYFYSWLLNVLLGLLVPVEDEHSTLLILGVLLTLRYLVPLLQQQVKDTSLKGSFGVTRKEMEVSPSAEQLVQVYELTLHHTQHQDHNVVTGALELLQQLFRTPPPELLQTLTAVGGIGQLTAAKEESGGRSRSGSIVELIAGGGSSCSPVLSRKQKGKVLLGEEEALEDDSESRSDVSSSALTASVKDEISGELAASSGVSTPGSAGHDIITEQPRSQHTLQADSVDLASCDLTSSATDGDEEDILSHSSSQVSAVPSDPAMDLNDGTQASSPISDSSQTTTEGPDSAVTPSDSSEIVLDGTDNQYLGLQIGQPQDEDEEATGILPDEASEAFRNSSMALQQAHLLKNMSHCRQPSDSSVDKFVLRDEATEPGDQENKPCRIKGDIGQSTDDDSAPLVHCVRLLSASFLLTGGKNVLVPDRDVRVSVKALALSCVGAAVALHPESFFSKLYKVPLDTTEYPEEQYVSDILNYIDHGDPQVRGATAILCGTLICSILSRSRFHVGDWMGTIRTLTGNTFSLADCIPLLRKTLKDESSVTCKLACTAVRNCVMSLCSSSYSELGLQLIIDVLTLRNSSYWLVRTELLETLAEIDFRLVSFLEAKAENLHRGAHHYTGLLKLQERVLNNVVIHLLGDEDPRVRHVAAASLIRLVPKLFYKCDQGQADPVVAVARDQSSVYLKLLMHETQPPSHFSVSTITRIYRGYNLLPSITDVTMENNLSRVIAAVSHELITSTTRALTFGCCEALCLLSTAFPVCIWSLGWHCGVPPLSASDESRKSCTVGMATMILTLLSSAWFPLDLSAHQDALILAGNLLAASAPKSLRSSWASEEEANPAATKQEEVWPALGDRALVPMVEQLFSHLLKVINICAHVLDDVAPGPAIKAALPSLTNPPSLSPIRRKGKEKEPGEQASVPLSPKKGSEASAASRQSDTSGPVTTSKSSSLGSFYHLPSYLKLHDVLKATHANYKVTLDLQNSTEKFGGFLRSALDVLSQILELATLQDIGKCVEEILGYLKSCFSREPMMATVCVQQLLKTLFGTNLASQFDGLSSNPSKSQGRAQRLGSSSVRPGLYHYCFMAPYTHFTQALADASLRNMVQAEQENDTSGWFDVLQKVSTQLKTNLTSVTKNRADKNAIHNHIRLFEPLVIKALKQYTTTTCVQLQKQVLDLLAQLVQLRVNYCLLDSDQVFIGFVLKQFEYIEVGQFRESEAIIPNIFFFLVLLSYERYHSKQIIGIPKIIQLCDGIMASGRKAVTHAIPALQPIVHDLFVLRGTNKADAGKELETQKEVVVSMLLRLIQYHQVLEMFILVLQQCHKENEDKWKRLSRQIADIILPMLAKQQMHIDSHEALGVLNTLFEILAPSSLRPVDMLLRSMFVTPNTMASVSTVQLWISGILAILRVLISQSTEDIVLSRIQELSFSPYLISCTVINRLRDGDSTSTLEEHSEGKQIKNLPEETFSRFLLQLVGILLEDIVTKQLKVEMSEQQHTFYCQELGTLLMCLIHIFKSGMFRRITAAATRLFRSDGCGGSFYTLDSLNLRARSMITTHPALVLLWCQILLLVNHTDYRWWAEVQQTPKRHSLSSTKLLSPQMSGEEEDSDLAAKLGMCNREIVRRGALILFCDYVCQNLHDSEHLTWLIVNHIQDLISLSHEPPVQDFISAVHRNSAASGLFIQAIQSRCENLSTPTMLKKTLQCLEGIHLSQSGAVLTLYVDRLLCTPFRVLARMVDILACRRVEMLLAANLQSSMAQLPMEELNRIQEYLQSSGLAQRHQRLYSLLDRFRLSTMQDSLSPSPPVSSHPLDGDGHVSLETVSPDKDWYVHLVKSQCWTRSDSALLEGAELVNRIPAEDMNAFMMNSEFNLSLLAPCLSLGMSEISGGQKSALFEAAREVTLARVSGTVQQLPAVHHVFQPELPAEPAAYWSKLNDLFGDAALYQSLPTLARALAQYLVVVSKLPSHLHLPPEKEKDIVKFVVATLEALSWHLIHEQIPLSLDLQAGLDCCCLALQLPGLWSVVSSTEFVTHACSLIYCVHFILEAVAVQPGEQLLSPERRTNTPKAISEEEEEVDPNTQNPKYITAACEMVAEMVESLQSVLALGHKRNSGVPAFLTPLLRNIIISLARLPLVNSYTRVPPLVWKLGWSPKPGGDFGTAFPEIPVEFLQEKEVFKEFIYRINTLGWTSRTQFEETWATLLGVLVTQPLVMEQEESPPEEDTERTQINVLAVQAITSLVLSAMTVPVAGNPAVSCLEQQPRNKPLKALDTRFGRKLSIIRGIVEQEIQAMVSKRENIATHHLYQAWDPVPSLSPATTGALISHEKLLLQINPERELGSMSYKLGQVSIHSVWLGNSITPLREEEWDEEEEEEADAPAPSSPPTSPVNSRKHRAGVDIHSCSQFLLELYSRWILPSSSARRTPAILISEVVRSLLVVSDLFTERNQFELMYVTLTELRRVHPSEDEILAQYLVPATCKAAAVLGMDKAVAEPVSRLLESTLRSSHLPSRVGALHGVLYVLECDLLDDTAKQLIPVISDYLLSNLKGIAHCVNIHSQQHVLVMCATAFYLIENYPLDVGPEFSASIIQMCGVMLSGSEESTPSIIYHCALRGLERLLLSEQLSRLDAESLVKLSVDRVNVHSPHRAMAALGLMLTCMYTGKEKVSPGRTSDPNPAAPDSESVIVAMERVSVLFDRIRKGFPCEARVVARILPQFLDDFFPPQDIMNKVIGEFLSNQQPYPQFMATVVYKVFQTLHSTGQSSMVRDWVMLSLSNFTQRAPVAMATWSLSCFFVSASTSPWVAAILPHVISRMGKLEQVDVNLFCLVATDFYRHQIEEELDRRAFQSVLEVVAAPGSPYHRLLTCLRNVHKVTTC

Assay [2] shares this test system. Description: Inhibition of TEV protease-induced 6His-GST tagged huntingtin polyQ 46 mutant (unknown origin) aggregation expressed in Escherichia coli BL21(DE3) assessed as relative fluorescence unit at 1:1 molar ratio incubated for 16 hrs by ThT fluorescence based spectrophotometer analysis (reference value: 692 a.u.). Put shortly:
as §1

The test system is the same in assay [3]. Put plainly: Inhibition of TEV protease-induced 6His-GST tagged wildtype huntingtin polyQ 25 (unknown origin) aggregation expressed in Escherichia coli BL21(DE3) assessed as relative fluorescence unit at 1:1 molar ratio incubated for 16 hrs by ThT fluorescence based spectrophotometer analysis (reference value: 666 a.u.). Put shortly:
as §1

The test system is the same in assay [4]. Description: Inhibition of TEV protease-induced 6His-GST tagged huntingtin polyQ 103 mutant (unknown origin) aggregation assessed as reduction of spherical oligomers at 10 uM measured immediately by AFM imaging analysis. Put shortly: (§2)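 AFM imaging of Htt aggregates after TEV cleavage. Fibrils were allowed to grow for 2 h, then peptide or nothing (control) was added, defining t = 0 h. Images were taken over 0–24 h and scored for spherical oligomers, individual fibrils, branching and aggregate clusters.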

Assay [5] has the same test system. Put plainly: Inhibition of TEV protease-induced 6His-GST tagged huntingtin polyQ 103 mutant (unknown origin) aggregation assessed as reduction in individual fibrils at 10 uM measured immediately by AFM imaging analysis. Put shortly: as §2
Assay [6] has the same test system. Description: Inhibition of TEV protease-induced 6His-GST tagged huntingtin polyQ 46 mutant (unknown origin) aggregation assessed as reduction of spherical oligomers at 10 uM measured immediately by AFM imaging analysis. Put shortly:
as §2

Assay [7] shares this test system. Put plainly: Inhibition of TEV protease-induced 6His-GST tagged huntingtin polyQ 103 mutant (unknown origin) aggregation assessed as decrease in fibril clustering at 10 uM measured after 24 hrs by AFM imaging analysis. The essentials: as §2
Assay [8] has the same test system. Description: Inhibition of TEV protease-induced 6His-GST tagged huntingtin polyQ 103 mutant (unknown origin) aggregation assessed as decrease in fibril length at 10 uM measured after 2 to 12 hrs by AFM imaging analysis. Conditions: time 2-12 hrs.
Assay [9] has the same test system. Put plainly: Inhibition of TEV protease-induced 6His-GST tagged huntingtin polyQ 103 mutant (unknown origin) aggregation assessed as decrease in fibril length at 10 uM incubated for 24 hrs by AFM imaging analysis relative to control. More on the design: scale not given: the % may be the effect or the level left. Put shortly:
(§3)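 AFM imaging of Htt fibrils grown for 2 h after TEV cleavage in TEV cleavage buffer (pH 8.0). Peptide was then added, defining t = 0 h. Fibril length was measured at 0, 4, 8 and 24 h and reported as the mean length of 100 fibrils with standard deviation at each time point.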

For assay [10] the test system is unchanged. Description: Inhibition of TEV protease-induced 6His-GST tagged huntingtin polyQ 46 mutant (unknown origin) aggregation assessed as decrease in fibril length at 10 uM incubated for 24 hrs by AFM imaging analysis relative to control. The arrangement: scale not given: the % may be the effect or the level left. Put shortly:
as §3

Assay [11] shares this test system. Description: Inhibition of TEV protease-induced 6His-GST tagged wildtype huntingtin polyQ 25 (unknown origin) aggregation assessed as decrease in fibril length at 10 uM incubated for 24 hrs by AFM imaging analysis relative to control. The arrangement: scale not given: the % may be the effect or the level left. The essentials: as §3
Assay [12] shares this test system. Put plainly: Inhibition of TEV protease-induced 6His-GST tagged huntingtin polyQ 103 mutant (unknown origin) aggregation assessed as decrease in fibril branching at 10 uM measured after 4 to 24 hrs by AFM imaging analysis. The following applies: time 4-24 hrs. Put shortly: as §2
Assay [13] shares this test system. Description: Inhibition of TEV protease-induced 6His-GST tagged huntingtin polyQ 103 mutant (unknown origin) aggregation assessed as isolated fibrils at 10 uM measured after 4 to 8 hrs by AFM imaging analysis. Conditions: time 4-8 hrs.
The test system is the same in assay [14]. Description: Inhibition of TEV protease-induced 6His-GST tagged huntingtin polyQ 46 mutant (unknown origin) aggregation assessed as decrease in fibril length at 10 uM measured after 2 to 12 hrs by AFM imaging analysis. Conditions: time 2-12 hrs.
For assay [15] the test system is unchanged. Put plainly: Inhibition of TEV protease-induced 6His-GST tagged huntingtin polyQ 46 mutant (unknown origin) aggregation assessed as decrease in individual fibers at 10 uM measured after 2 to 24 hrs by AFM imaging analysis. The following applies: time 2-24 hrs. Put shortly:
as §2

Assay [16] has the same test system. Put plainly: Inhibition of TEV protease-induced 6His-GST tagged huntingtin polyQ 103 mutant (unknown origin) aggregation assessed as decrease in individual fibers at 10 uM measured after 2 to 24 hrs by AFM imaging analysis. The following applies: time 2-24 hrs. The essentials: as §2
Assay [17] shares this test system. Description: Inhibition of TEV protease-induced 6His-GST tagged wildtype huntingtin polyQ 25 (unknown origin) aggregation assessed as decrease in individual fibers at 10 uM measured after 2 to 24 hrs by AFM imaging analysis. The following applies: time 2-24 hrs. The essentials: as §2
The test system is the same in assay [18]. Description: Inhibition of TEV protease-induced 6His-GST tagged wildtype huntingtin polyQ 25 (unknown origin) aggregation assessed as reduction of spherical oligomers at 10 uM measured immediately by AFM imaging analysis.

Active and inactive are the calls of the source. The rule behind the calls is not given here.

Turning to `CSCC[C@H](NC(=O)[C@@H](N)Cc1c[nH]c2ccccc12)C(=O)N[C@@H](Cc1ccccc1)C(=O)N1CCC[C@H]1C(=O)N[C@@H](CO)C(=O)N[C@@H](CC(C)C)C(=O)N[C@@H](CCCCN)C(=O)N[C@@H](CC(C)C)C(=O)N[C@@H](CC(C)C)C(=O)N[C@@H](CC(=O)O)C(=O)N[C@@H](Cc1ccc(O)cc1)C(=O)N[C@@H](Cc1c[nH]cn1)C(=O)O`, the RFU is 431 a.u in assay [1], 634 a.u in assay [2] and 552 a.u in [3]. The inhibition entry in assay [4], in [5], in assay [6] and in [18] was “inactive” throughout. Also, the inhibition result in [7], in assay [8], in [12], in [13], in assay [14] and in assay [15] was “Active” each time. Also, the inhibition result in [16] and in assay [17] was “Active” each time. The Activity came to 28% in assay [9], 17.3% in assay [10] and 25.6% in assay [11].

Turning to `CSCC[C@H](NC(=O)[C@H](CO)NC(=O)[C@H](Cc1c[nH]cn1)NC(=O)[C@H](CC(C)C)NC(=O)CNC(=O)[C@@H](N)Cc1c[nH]cn1)C(=O)N[C@@H](Cc1c[nH]cn1)C(=O)N[C@@H](CC(N)=O)C(=O)N[C@@H](CCCCN)C(=O)N[C@@H](CC(C)C)C(=O)N[C@@H](CC(C)C)C(=O)N[C@@H](CCC(N)=O)C(=O)N[C@H](C(=O)O)[C@@H](C)O`, the values for the RFU in [1], in assay [2] and in assay [3] were 433 a.u, 500 a.u and 459 a.u, respectively. Besides, the inhibition entry in assay [4], in assay [5], in assay [6] and in assay [18] was “inactive” each time. The inhibition result in assay [7], in assay [8], in assay [12], in [13], in assay [14] and in assay [15] was “Active” throughout. In addition, the inhibition result in [16] and in assay [17] was “Active” throughout. Moreover, the figures for the Activity in [9], in assay [10] and in [11] were 22.7%, 17.6% and 38.3%, respectively.

`CC(C)C[C@H](NC(=O)CNC(=O)[C@H](CC(C)C)NC(=O)[C@H](CO)NC(=O)[C@H](CC(N)=O)NC(=O)[C@H](C)NC(=O)CNC(=O)[C@H](Cc1c[nH]cn1)NC(=O)[C@@H](N)Cc1c[nH]cn1)C(=O)N[C@H](C(=O)N[C@@H](CCC(N)=O)C(=O)N[C@@H](CO)C(=O)O)C(C)C`: the RFU in assay [1] was found to be 564 a.u; in [2], 357 a.u; in assay [3], 424 a.u. For the same compound, the inhibition entry in [4], in assay [5], in assay [6] and in assay [18] was “inactive” throughout. In addition, the inhibition result in assay [7], in assay [8], in assay [12], in [13], in [14] and in [15] was “Active” throughout. Also, the inhibition result in [16] and in [17] was “Active” in each case. In addition, the Activity is 36.7% in assay [9], 24.9% in assay [10] and 42.9% in assay [11].
